Reference: ChEMBL document CHEMBL3585302, “Synthesis and antibacterial activities of cadiolides A, B and C and analogues” (Bioorg Med Chem, 2015)
Activity calls are given as the source filed them.

Experiments:
Format in all cases: functional, organism-based
[1] = tested on: Bacillus cereus; assay: Antibacterial activity against Bacillus cereus CECT 148 assessed as inhibition of microbial growth at 125 ug/ml incubated for 18 hrs by 2-fold microtiter broth dilution method
In short: (§1)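 Compounds in DMSO, ten 2-fold serial dilutions (125 down to 0.24 µg/mL tested). Bacteria at OD620 = 0.001 in Nutrient Broth mixed 1:1 with dilutions. Incubated overnight (18 h) at 28°C or 37°C according to strain. Growth read turbidimetrically at OD620. MIC is the lowest concentration giving complete growth inhibition. Triplicate runs. Tetracycline as reference.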

[2] = tested on: Staphylococcus aureus; assay: Antibacterial activity against Staphylococcus aureus CECT 86 assessed as inhibition of microbial growth at 125 ug/ml incubated for 18 hrs by 2-fold microtiter broth dilution method; in short: as §1
[3] = tested on: Enterococcus faecalis; assay: Antibacterial activity against Enterococcus faecalis CECT 481 assessed as inhibition of microbial growth at 125 ug/ml incubated for 18 hrs by 2-fold microtiter broth dilution method; in short: as §1
[4] = tested on: Salmonella typhi; assay: Antibacterial activity against Salmonella typhi CECT 409 assessed as inhibition of microbial growth at 125 ug/ml incubated for 18 hrs by 2-fold microtiter broth dilution method; conditions: Salmonella enterica subsp. enterica serovar Typhi
In short: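 Compounds in DMSO, ten 2-fold serial dilutions (125 down to 0.24 µg/mL), mixed 1:1 with bacteria in Nutrient Broth at OD620 = 0.001. Incubated overnight (18 h) at 28 or 37 °C depending on strain. Growth read turbidimetrically at OD620; MIC is the lowest concentration completely inhibiting growth, per CLSI. Triplicate runs; tetracycline reference.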

[5] = tested on: Escherichia coli; assay: Antibacterial activity against Escherichia coli CECT 405 assessed as inhibition of microbial growth at 125 ug/ml incubated for 18 hrs by 2-fold microtiter broth dilution method; in short: as §1
[6] = tested on: Pectobacterium carotovorum; assay: Antibacterial activity against Erwinia carotovora CECT 225 assessed as inhibition of microbial growth at 125 ug/ml incubated for 18 hrs by 2-fold microtiter broth dilution method; in short: as §1
[7] = tested on: Bacillus subtilis; assay: Antibacterial activity against Bacillus subtilis CECT 35 assessed as inhibition of microbial growth at 125 ug/ml incubated for 18 hrs by 2-fold microtiter broth dilution method; in short: as §1
[8] = tested on: Escherichia coli; assay: Antibacterial activity against Escherichia coli CECT 100 assessed as inhibition of microbial growth at 125 ug/ml incubated for 18 hrs by 2-fold microtiter broth dilution method; in short: as §1

Measured: growth inhibition (GI)

COc1ccc(C2=C(C(=O)c3ccco3)C(=O)O/C2=C\c2ccc(O)cc2)cc1
inactive: all assays above

COc1c(Br)cc(C2=C(C(=O)c3ccc(O)cc3)C(=O)O/C2=C\c2cc(Br)c(O)c(Br)c2)cc1Br
inactive: all assays above

COc1c(Br)cc(C2=C(C(=O)c3ccc(O)c(Br)c3)C(=O)O/C2=C\c2ccc(O)c(Br)c2)cc1Br
inactive: all assays above

COc1ccc(C2=C(C(=O)c3ccc(O)c(Br)c3)C(=O)O/C2=C\c2ccc(O)c(Br)c2)cc1Br
inactive: all assays above

COc1ccc(C2=C(C(=O)c3ccc(O)cc3)C(=O)O/C2=C\c2ccc(O)cc2)cc1
inactive: all assays above

COc1c(Br)cc(C2=C(C(=O)c3ccc(O)c(Br)c3)C(=O)O/C2=C\c2cc(Br)c(O)c(Br)c2)cc1Br
inactive: all assays above

COc1ccc(C2=C(C(=O)c3ccc(O)c(Br)c3)C(=O)O/C2=C\c2ccc(O)c(Br)c2)cc1
inactive: all assays above

COc1c(Br)cc(C2=C(C(=O)c3ccco3)C(=O)O/C2=C\c2ccc(O)c(Br)c2)cc1Br
inactive: all assays above

COc1ccc(C2=C(C(=O)c3ccc(O)cc3)C(=O)O/C2=C\c2ccc(O)c(Br)c2)cc1
inactive: all assays above

COc1ccc(C2=C(C(=O)c3ccc(O)cc3)C(=O)O/C2=C\c2ccc(O)c(Br)c2)cc1Br
inactive: all assays above

COc1ccc(C2=C(C(=O)c3ccc(O)c(Br)c3)C(=O)O/C2=C\c2cc(Br)c(O)c(Br)c2)cc1Br
inactive: all assays above

COc1c(Br)cc(C2=C(C(=O)c3cc(Br)c(O)c(Br)c3)C(=O)O/C2=C\c2cc(Br)c(O)c(Br)c2)cc1Br
inactive: all assays above
